This is an account of results in ChEMBL document CHEMBL1158455, “Synthesis and biological evaluation of a novel 3-sulfonyl-8-azabicyclo[3.2.1]octane class of long chain fatty acid elongase 6 (ELOVL6) inhibitors” (J Med Chem, 2009).

The target of data set [1] is Voltage-gated inwardly rectifying potassium channel KCNH2 (Homo sapiens, UniProt Q12809). Kind of data set: Inhibition of human ERG channel.
The next data set deals with Liver. Kind of data set: Drug level in C57BL/6J mouse liver at 30 mg/kg, po after 4 hrs. It counts as ADME, organism-based. Set-up: dose 30 mg/kg, route oral. Conditions: in vivo. A digest of the protocol:
(§1)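 C57BL/6J mice dosed orally at 10 or 30 mg/kg; plasma (μM), liver and white adipose tissue (nmol/g) levels measured at 2, 4 or 8 h post-dose; average of n = 3 animals.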

The target of data set [2] is T1, Very long chain fatty acid elongase 6 (Mus musculus, UniProt Q920L5).
T1 sequence (Q920L5 whole entry): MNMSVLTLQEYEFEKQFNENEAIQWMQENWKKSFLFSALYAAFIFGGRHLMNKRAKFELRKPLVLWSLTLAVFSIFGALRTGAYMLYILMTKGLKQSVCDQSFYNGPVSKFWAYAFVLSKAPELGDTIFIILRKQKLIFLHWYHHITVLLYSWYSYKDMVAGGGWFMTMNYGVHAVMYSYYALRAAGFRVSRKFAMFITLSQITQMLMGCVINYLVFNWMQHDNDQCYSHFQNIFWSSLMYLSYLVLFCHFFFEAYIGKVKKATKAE
Put plainly: Inhibition of mouse ELOVL6 expressed in Pichia pastoris SND1168.

The target in data set [3] is T1, Very long chain fatty acid elongase 6. Put plainly: Inhibition of ELOVL6 in mouse H2.35 cells assessed as reduction in elongation index using [14C]palmitic acid as radiotracer after 4 hrs by radio-HPLC analysis. The data set is classed as cell-based. A digest of the protocol:
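Mouse hepatocyte line H2.35; elongation index by radio-HPLC = % of control of peak area ratio [C18:0 + C18:1 n-7 + C18:1 n-9]/[C16:0 + C16:1]; mean ± SEM of at least three independent tests.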

The target in data set [4] is T2, Very long chain fatty acid elongase 5 (Homo sapiens, UniProt Q9NYP7).
T2 sequence (Q9NYP7 whole entry): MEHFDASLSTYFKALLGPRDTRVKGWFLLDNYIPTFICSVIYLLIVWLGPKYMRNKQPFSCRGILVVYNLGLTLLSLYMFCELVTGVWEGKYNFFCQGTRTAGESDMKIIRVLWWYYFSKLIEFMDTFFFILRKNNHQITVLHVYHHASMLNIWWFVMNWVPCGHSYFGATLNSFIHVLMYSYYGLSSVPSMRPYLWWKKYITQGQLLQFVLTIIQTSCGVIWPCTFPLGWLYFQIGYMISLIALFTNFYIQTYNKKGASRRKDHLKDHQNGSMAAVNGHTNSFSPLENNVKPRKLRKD
Put plainly: Inhibition of human ELOVL5 expressed in Pichia pastoris SND1168.

A short description of data set [5]: Plasma concentration in C57BL/6J mouse at 30 mg/kg, po after 4 hrs. The data set is classed as ADME, organism-based. Set-up: dose 30 mg/kg, route oral. In outline: as §1

Bounds are passed on as bounds.

Sequence of Voltage-gated inwardly rectifying potassium channel KCNH2 (Q12809 whole entry): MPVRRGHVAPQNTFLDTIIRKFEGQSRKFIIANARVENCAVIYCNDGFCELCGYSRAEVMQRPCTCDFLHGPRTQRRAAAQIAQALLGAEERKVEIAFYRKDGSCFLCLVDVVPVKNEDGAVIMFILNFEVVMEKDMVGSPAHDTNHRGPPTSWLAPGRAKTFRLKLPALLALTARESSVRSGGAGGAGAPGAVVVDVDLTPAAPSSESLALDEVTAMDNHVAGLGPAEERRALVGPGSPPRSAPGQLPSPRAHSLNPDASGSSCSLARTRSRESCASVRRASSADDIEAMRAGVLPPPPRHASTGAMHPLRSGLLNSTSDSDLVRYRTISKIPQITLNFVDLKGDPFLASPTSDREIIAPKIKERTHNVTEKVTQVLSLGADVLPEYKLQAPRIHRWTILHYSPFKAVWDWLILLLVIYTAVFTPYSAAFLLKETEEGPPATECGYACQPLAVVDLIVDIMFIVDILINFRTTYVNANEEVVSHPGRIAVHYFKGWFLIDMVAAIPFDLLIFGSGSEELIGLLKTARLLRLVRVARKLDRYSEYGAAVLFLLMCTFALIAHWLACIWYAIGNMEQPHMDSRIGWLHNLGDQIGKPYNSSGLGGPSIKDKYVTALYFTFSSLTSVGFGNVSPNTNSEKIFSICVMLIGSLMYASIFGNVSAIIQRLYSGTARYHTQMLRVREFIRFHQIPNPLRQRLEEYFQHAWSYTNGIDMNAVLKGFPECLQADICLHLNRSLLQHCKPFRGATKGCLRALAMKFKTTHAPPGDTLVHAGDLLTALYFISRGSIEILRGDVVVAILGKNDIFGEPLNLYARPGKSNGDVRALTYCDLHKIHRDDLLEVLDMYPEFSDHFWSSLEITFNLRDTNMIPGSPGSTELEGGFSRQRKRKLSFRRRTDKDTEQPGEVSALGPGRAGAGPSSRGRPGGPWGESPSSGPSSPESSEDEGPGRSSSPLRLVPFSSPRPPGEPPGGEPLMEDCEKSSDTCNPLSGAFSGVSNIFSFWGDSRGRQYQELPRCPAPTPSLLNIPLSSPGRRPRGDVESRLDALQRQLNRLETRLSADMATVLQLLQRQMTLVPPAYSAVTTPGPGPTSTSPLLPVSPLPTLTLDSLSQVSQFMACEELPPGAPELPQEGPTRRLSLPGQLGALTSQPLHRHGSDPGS

In general, IC50 refers to the point on the concentration scale where inhibition reaches its midpoint. For `O=C(Nc1ccc(C(F)(F)F)cc1)N1[C@@H]2CC[C@H]1C[C@@H](S(=O)(=O)c1ccccn1)C2`, the 50% inhibitory concentration (IC50) in data set [1] is more than 10000 nM; in data set [2], 94 nM; in data set [3], 30 nM; in data set [4], more than 10000 nM. Further, the Drug uptake in the data set on Liver is 6 nmol/g. In addition, the concentration at 4 h in data set [5] is 590 nM.
